Screening data as filed in PubChem.
CaV13 FRET inh = Disruptors of the CACNA1D IQ motif to Ca2+-dependent inactivation inhibitor domain association, primary screening, Förster resonance energy transfer in intact living …. AID 743397. 0.098% of 340,000 active. HEK cells, CFP/YFP FRET ICDI-IQ, plate reader, 10 min; percent FRET-ratio fall versus neutral wells. inhibition, % at 12.3 µM;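 active means mean replicate inhibition of at least 30% and at least 1% of replicates passing that level; inconclusive means only one of the two criteria is met; inactive means neither criterion is met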
RanGTP-Impb inh = inhibitors of RanGTP-importin-beta interaction, primary screen, biochemical, FRET, CFP-Ran, YFP-importin-beta, homogeneous | Ran GTPase (GTP-bound) - importin-beta complex | cell-free CFP-Ran/YFP-importin-beta FRET ratio | inhibition, % (test concentration not listed) | 1.1% of 300,000 active;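 active means more than half of the replicate wells show a fall in the fluorescence ratio signal beyond about 16%, limit read from the data, passing the limit was not always enough; inconclusive means exactly half of the replicate wells pass the set limit; inactive means fewer than half of replicates pass the limit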
Runt-SMMHC FRET = inhibitors of RUNX1 Runt–CBFb-SMMHC binding, primary screen, biochemical, FRET, Cerulean-Runt, Venus-CBFb-SMMHC, uHTS; Cerulean-Runt/Venus-CBFb-SMMHC FRET ratio 530/480, 1 h; AID 1434, 2008; inhibition, % at 20 µM; Runt-related transcription factor 1 (Homo sapiens) + Core-binding factor subunit beta …; 0.74% of 220,000 active;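 active means mean inhibition across duplicate retests at 20 µM reaching about 50%, limit read from the data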;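 further: inhibitors lower the FRET ratio by blocking Runt binding to CBFb-SMMHC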
Target sequence (Q01196 whole entry, looked up): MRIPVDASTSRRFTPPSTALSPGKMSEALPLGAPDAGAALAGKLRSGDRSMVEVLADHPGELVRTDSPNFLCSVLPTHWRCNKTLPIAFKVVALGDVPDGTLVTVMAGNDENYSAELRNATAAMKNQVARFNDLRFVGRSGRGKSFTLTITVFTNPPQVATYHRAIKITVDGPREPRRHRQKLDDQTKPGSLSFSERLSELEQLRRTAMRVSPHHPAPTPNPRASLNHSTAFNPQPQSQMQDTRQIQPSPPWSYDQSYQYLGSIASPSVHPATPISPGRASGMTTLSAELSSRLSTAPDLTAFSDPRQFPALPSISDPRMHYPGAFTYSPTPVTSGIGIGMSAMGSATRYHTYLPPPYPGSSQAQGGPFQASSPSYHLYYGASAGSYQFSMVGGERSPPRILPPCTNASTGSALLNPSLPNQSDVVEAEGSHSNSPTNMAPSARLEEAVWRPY
Target sequence (Q13951 whole entry, looked up): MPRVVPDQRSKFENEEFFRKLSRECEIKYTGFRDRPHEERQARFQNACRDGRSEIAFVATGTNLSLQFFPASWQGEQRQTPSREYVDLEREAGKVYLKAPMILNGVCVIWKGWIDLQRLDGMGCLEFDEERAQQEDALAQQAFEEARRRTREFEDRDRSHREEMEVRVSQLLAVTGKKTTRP
Runt-CBFb FRET = inhibitors of RUNX1 Runt–CBFb binding, primary screen, biochemical, FRET, Cerulean-Runt, Venus-CBFb, uHTS; Cerulean-Runt/Venus-CBFb FRET ratio 530/480, 1 h; inhibition, % at 20 µM; 0.46% of 220,000 active; AID 1496, 2009;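 active means inhibition over about 50% at 20 µM in the single-dose screen, limit read from the data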
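Assay system: Cerulean-Runt domain / Medium: Tris 50 mM pH 7.5, KCl, K2SO4, 0.01% BSA / Timing: protein complex preformed 1 h, compound exposure 1 h, room temperature, dark / Measured by: FRET, excitation 422 nm, emission at 530 and 480 nm / Evaluation: loss of energy transfer signal / Control set: 5 µM unlabeled CBFb as full-inhibition high control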
A number is an active result; – = inactive; ? = inconclusive; · = no result shown. A selection: hits, their analogues and other compounds. The true share with any hit is near 1.2%.

SMILES	CaV13 FRET inh	RanGTP-Impb inh	Runt-SMMHC FRET	Runt-CBFb FRET
CC1CCN(S(=O)(=O)c2ccc(C(=O)N3CCOCC3)cc2)CC1	–	?	·	·
CN1CCN([C@H]2CS(=O)(=O)N[C@@H]2COCc2ccccc2)CC1	–	·	·	·
COc1ccc(NS(=O)(=O)c2cc(NC(=O)c3ccc(=O)[nH]n3)ccc2N2CCOCC2)cc1	–	·	·	·
CCn1c2ccccc2c2nc3cc(OC)c(OC)cc3nc21	–	88.8	–	–
COCCN(CCOC)Cc1c(O)ccc2c1O/C(=C\c1ccc(C)o1)C2=O	–	–	·	·
Cc1cc(C)c2c3c(sc2n1)C(c1cccc(F)c1)C(C#N)=C(N)O3 (centres undefined)	–	91	62	90
CCCn1cnc2cc(NCc3ccccc3O)ccc21	–	–	·	·
COc1ccc2nnc(-c3ccc(C(F)(F)F)cc3)n2n1	–	–	–	–
O=C(Nc1sc2c(c1C(=O)NC1CCCCC1)CCC2)c1ccco1	–	56.4	–	–
CCc1c(C)c(C#N)c2nc3ccccc3n2c1N(C)C	·	·	–	–
COC(=O)[C@]12C[C@H](CC(=O)NCC3CCCCC3)C(=O)N(CCc3ccc(OC)c(OC)c3)C1=C[C@H](C(C)(C)C)O[C@@H]2C	–	·	·	·
Cc1cccc(C)c1NC(=O)/C(C#N)=C/c1ccc(-c2ccc(C(=O)O)cc2)o1	–	37.1	·	·
N=c1c(C(=O)NC2CCCCC2)cc2c(=O)n3ccccc3nc2n1Cc1ccccc1	–	180.1	·	·
Cc1nc(C(=O)Nc2cc(F)cc(Cl)c2)sc1C1(C)CC(c2ccccc2)=NO1 (centres undefined)	–	–	·	·
Cc1ccc2sc3ccc(NC(=O)c4ccccc4Cl)cc3c(=O)c2c1	–	113.6	101.3	–
CCOc1ccc(-c2csc(NC(=O)CSCC(=O)O)n2)c2ccccc12	–	–	97	–
O=C1NN(c2ccccc2)C(=O)/C1=C/c1ccc(-c2ccc(Cl)c(C(=O)O)c2)o1	–	–	–	–
CN1CCN(C2CN(Cc3cn(Cc4ccccc4)nn3)S(=O)(=O)C2)CC1 (centres undefined)	–	·	·	·
COCC(C)n1c(SCC(=O)NC(=O)NC2CCCC2)nc2ccccc2c1=O (centres undefined)	–	·	·	·
COC(=O)c1ccc(C2C(C#N)=C(C)NC3=C2C(=O)CC(C)(C)C3)cc1 (centres undefined)	–	–	80.7	–
O=C(O)COc1ccc2c(c1)O/C(=C\c1ccco1)C2=O	–	25	·	·
Cc1nc2ccn(Cc3ccccc3)c(=O)c2cc1C(=O)N1CCN(c2ccccc2)CC1	–	92	·	·
Cc1ccc(S(=O)(=O)c2cc3c(=O)n4ccccc4nc3n(CCc3ccccc3)c2=N)cc1	–	64.2	·	·
COc1ccc2nc3cc(Cl)ccc3c(C#N)c2c1	–	51.3	–	–
CCN1CCN(c2nc3ccccn3c(=O)c2C=O)CC1	–	110.4	·	·
SMILES	CaV13 FRET inh	RanGTP-Impb inh	Runt-SMMHC FRET	Runt-CBFb FRET
CC(C)(C)C(=O)Nc1nc2cc3c(cc2s1)OCO3	–	–	–	–
N#C/C(=C\c1ccc(-c2ccc(C(=O)O)cc2)o1)C(=O)NCC1CCCO1 (centres undefined)	·	29.5	–	–
CN(/N=C/c1cc(Cl)cc(Cl)c1O)C(=S)NC(C)(C)C	–	–	90	–
CCCn1nc(NC(C)=O)c2cc3cccc(C)c3nc21	–	69	·	·
COc1cc(C(=O)NCCNc2nc3c(C)cccc3cc2C#N)cc(OC)c1OC	–	·	·	·
O=C(N/N=C/c1ccc(-c2ccc(Cl)c(C(=O)O)c2)o1)c1cc2c(ccc3ccccc32)o1	–	–	80.3	–
COc1ccc2c(c1OC)C(=O)N(c1ccc(C)c(C)c1)C2=O	–	74.9	–	–
CC(=O)N1CCc2c(sc(NC(=O)C3CC3)c2-c2nc3ccccc3s2)C1	–	24.0	–	–
CNC(=O)c1c(NC(=O)c2ccco2)sc2c1CCC2	–	–	·	·
Cc1c(Cl)cccc1NC(=O)Cn1cnc(S(=O)(=O)N2CCCC2)c1	·	–	·	·
C=CCc1c(C)c(C#N)c2nc3ccccc3n2c1N1CCCCC1	–	–	–	–
Cc1ccc2cc(C#N)c(NCCNC(=O)C3CCC3)nc2c1C	–	19.3	78.3	–
C=CCN=C1NC(c2ccc(Cl)cc2)C(C(=O)OC)=C(C)N1C (centres undefined)	–	·	·	·
CCCCN(CCCNC(=O)C1CCN(S(=O)(=O)CC)CC1)c1ccccc1	–	21.8	–	–
Cc1ccc2nc3c(cc(C(=O)NCC4CCCO4)n3C)c(=O)n2c1 (centres undefined)	·	·	89	–
Cc1onc(-c2ccccc2)c1C(=O)Nc1sc2c(c1C#N)CCC2	–	46.3	–	–
COc1cc(-c2nc(-c3ccc4c(c3)-c3ccccc3S4(=O)=O)c(-c3ccccc3)[nH]2)cc(OC)c1OC	·	–	–	–
COc1ccc(C(=O)NCCNc2nc3cc(C)cc(C)c3cc2C#N)cc1	–	·	·	·
Cc1snc(SCC(=O)c2ccc([N+](=O)[O-])cc2)c1C#N	–	·	60	–
CCCC(=O)Nc1nn(C)c2nc3c(C)cccc3cc12	·	31	–	–
O=C1NC(c2ccccn2)Nc2sc3c(c21)CCC3 (centres undefined)	–	–	–	–
CCn1nc(NS(=O)(=O)c2ccccc2)c2cc3cc(C)ccc3nc21	–	–	·	·
O=c1oc2ccccc2cc1-c1csc(NN=C2CCCCC2)n1	·	–	–	–
O=c1nc(-c2ccccc2)c2ccccc2[nH]1	·	–	–	–
COc1ccc(OC)c(NC(=O)c2cc3oc4ccccc4c3cc2O)c1	–	–	96.5	–
SMILES	CaV13 FRET inh	RanGTP-Impb inh	Runt-SMMHC FRET	Runt-CBFb FRET
O=C(c1nc2ccc(Cl)cn2c1CN1CCC[C@H]1CO)N1CCCCCCC1	·	22	·	·
COc1ccc(N=Cc2cc3c(cc2O)OC(N)=C(C#N)C3c2ccccc2)cc1 (centres undefined)	–	–	87.6	–
COc1ccc(N2CCN(C(=O)COC(=O)CCOc3ccccc3C)CC2)cc1	–	–	·	·
Cc1cc(C)c2c(n1)nn1c(NCCN3CCOCC3)cc(C)nc21	–	35.5	–	–
CCCn1nc(NC(=O)c2cccs2)c2cc3ccc(C)cc3nc21	–	54.3	50.7	–
O=C(OCC(=O)N1CCCC1)c1cccs1	–	–	–	–
Cc1nnc(NC(=O)c2c(-c3ccccc3)noc2C)s1	–	–	–	–
CCOC(=O)CCc1c(C)c2ccc(OCC(=O)N(CC)CC)c(C)c2oc1=O	–	–	–	–
CC(C)(C)c1cc(C(=O)NCC(=O)OCC(=O)c2cccc([N+](=O)[O-])c2)cc(C(C)(C)C)c1	–	32	–	–
COc1ccc(C2=CC(=O)C[C@H](c3ccc(OC)cc3)C2)cc1	–	·	·	·
